In publication PMC7468319 (Acta Pharmacologica Sinica, 2019):

Experiments:
BTK [1] = test: Western blot, phosphorylation of BTK at Tyr223 in TMD8 cells; format: cell-based, human; conditions: Tyr223, 4 h
BTK [2] = target: BTK (Homo sapiens, UniProt Q06187); format: biochemical
TMD8 cells = test: Annexin V-FITC apoptosis analysis by flow cytometry; format: cell-based, human; conditions: TMD8, 72 h, untreated control 12.77%
[3] = test system: Rb, phosphorylated Rb, and cyclin D1; test: Western blot of G1 phase related proteins; format: cell-based, human; conditions: TMD8, 48 h
PARP and caspase 3 = test: Western blot of cleaved PARP and cleaved caspase 3; format: cell-based, human; conditions: TMD8, Western blot
EGFR [4] = target: T1, EGFR (Homo sapiens, UniProt P00533); test: Kinase selectivity ELISA at 1000 nM, EGFR; format: biochemical
T1 sequence (P00533 25-1210): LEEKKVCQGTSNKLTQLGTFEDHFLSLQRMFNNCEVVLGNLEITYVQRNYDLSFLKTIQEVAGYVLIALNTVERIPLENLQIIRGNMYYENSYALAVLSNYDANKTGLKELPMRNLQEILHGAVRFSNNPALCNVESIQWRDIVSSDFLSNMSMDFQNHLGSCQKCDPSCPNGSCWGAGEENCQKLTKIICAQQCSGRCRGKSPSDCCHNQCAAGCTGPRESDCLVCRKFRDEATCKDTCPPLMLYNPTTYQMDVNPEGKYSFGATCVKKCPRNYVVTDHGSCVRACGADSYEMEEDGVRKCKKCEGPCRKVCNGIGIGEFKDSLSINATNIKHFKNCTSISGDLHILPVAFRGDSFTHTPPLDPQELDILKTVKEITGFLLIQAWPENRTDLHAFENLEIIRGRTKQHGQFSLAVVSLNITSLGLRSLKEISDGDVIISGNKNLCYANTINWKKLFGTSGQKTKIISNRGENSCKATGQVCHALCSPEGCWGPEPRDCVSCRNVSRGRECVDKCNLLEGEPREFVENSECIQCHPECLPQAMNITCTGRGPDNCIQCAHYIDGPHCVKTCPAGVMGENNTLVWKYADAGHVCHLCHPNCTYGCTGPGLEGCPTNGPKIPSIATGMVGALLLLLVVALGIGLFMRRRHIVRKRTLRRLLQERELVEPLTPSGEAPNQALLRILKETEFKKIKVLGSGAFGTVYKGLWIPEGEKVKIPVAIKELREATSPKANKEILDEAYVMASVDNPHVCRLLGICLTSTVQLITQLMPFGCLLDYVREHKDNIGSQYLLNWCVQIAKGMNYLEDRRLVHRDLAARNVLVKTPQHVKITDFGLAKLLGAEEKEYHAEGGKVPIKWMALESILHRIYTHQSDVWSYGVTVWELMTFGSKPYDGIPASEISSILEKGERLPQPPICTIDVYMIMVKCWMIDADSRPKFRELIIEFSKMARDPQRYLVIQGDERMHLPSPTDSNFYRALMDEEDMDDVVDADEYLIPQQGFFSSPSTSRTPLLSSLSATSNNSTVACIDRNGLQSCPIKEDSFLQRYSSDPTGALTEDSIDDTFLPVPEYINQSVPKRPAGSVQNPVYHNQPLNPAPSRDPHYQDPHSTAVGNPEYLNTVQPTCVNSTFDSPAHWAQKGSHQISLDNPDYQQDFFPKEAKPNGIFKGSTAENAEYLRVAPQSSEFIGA
Summary of the method: (§1)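 ELISA-based kinase activity assay using commercially sourced recombinant kinases, with absorbance read at 490 nm. Each test compound was profiled at 1000 nM against a panel of 35 kinases, and percent inhibition was determined for each kinase.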

ErbB2 = ErbB2 (Homo sapiens, UniProt P04626); test: Kinase selectivity ELISA at 1000 nM, ErbB2; format: biochemical
Chain of ErbB2 (P04626 23-1255): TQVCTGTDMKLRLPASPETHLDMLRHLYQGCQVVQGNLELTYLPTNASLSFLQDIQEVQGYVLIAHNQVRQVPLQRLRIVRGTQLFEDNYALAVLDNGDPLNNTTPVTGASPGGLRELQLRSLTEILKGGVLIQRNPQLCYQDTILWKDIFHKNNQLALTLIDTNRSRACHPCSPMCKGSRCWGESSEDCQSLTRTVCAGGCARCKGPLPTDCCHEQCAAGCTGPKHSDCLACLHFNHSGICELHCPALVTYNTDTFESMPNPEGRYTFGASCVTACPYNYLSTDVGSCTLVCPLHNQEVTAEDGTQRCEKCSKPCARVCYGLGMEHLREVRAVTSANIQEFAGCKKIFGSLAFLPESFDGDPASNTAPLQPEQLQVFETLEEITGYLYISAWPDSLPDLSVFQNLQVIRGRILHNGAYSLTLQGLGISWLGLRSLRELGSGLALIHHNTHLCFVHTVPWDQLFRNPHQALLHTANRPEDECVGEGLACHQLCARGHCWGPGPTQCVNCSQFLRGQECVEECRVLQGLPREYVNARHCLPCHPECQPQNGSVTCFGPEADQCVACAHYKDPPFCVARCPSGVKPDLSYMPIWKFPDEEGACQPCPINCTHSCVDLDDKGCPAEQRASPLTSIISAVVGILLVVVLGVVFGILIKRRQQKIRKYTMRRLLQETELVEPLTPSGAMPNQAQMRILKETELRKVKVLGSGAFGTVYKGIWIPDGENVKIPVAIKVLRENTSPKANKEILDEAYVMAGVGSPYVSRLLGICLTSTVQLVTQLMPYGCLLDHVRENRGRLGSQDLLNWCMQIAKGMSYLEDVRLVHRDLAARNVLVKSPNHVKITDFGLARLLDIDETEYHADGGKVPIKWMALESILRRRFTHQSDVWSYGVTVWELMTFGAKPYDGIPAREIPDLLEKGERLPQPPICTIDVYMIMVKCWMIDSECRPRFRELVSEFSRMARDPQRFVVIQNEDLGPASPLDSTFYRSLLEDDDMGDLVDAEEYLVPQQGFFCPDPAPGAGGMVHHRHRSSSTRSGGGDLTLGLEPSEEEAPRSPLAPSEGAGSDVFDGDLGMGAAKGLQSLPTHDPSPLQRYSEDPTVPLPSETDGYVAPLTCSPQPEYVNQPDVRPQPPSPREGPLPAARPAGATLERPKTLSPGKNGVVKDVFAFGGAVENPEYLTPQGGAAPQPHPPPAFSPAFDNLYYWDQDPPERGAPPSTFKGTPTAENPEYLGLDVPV
Summary of the method: as §1

ErbB4 = ErbB4 (Homo sapiens, UniProt Q15303); test: Kinase selectivity ELISA at 1000 nM, ErbB4; format: biochemical
Summary of the method: as §1

ITK = target: T2, ITK (Homo sapiens, UniProt Q08881); test: Kinase selectivity ELISA at 1000 nM, ITK; format: biochemical
T2 sequence (Q08881 1-620): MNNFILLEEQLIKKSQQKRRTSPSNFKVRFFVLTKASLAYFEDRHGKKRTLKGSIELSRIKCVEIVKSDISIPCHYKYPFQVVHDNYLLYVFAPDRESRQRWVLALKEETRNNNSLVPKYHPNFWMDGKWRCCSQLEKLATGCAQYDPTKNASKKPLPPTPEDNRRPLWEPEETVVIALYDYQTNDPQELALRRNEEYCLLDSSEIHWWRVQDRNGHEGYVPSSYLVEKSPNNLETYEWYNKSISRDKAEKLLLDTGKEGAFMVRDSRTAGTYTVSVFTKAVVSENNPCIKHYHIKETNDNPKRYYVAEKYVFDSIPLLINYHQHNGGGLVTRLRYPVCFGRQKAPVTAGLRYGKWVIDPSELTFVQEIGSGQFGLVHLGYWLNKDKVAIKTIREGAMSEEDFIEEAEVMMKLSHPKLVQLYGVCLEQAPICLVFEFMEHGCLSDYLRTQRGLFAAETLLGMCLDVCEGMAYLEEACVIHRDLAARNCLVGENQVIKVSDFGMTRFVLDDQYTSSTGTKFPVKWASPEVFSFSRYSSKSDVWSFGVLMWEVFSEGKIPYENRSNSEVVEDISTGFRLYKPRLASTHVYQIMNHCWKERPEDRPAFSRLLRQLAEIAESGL
Summary of the method: as §1

panel of 35 kinases = test: Kinase selectivity profile, panel of 35 kinases; format: biochemical; conditions: 1000 nM
Summary of the method: as §1

EGFR [5] = target: T1, EGFR; conditions: read-out: IC50 against EGFR; in vitro enzymatic activity; cited from earlier work

Chain of BTK (Homo sapiens, UniProt Q06187) (Q06187 whole entry): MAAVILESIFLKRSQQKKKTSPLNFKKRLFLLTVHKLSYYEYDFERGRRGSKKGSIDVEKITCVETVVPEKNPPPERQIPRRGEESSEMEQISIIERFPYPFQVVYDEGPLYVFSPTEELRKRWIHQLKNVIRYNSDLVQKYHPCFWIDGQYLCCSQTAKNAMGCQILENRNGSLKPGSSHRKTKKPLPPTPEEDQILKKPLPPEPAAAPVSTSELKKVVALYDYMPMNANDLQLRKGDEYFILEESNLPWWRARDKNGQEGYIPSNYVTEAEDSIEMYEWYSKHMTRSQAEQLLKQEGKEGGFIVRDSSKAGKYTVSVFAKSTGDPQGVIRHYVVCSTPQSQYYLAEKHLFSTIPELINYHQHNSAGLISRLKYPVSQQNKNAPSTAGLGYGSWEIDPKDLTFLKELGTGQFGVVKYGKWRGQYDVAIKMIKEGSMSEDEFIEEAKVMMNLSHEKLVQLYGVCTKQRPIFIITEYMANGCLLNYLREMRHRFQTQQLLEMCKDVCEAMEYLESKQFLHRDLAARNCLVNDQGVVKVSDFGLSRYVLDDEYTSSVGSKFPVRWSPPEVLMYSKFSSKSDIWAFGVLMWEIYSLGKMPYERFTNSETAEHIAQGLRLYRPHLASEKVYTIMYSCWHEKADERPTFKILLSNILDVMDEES

| selectivity for BTK than for EGFR (BTK [2]; IC50 EGFR vs IC50 BTK) | IC50 (BTK [2]; read-out: IC50 against BTK, ELISA-based kinase assay) [nM] | inhibition of EGFR (EGFR [4]) | inhibition of ErbB2 (ErbB2) | inhibition of ErbB4 (ErbB4) | inhibition of ITK (ITK) | inhibition of the other kinases tested (panel of 35 kinases) | number of kinases with greater than 50% inhibition (panel of 35 kinases) | SMILES | phosphorylation of BTK in TMD8 cells (BTK [1]) | apoptosis rate (TMD8 cells; 10 nM) [%] | apoptosis rate (TMD8 cells; 100 nM) [%] | apoptosis rate (TMD8 cells; 1000 nM) [%] | levels of Rb, phosphorylated Rb, and cyclin D1 proteins [3] | cleavage of PARP and caspase 3 proteins (PARP and caspase 3) | IC50 (EGFR [5]) [nM] |
| --- | --- | --- | --- | --- | --- | --- | --- | --- | --- | --- | --- | --- | --- | --- | --- |
| – | – | – | – | – | – | – | – | CC#CC(=O)N1CCC[C@H]1c1nc(-c2ccc(C(=O)Nc3ccccn3)cc2)c2c(N)nccn12 [ACP-196, acalabrutinib] | effectively suppressed | – | – | – | – | – | – |
| greater than 6 fold | 7 | greater than 50% | greater than 50% | greater than 50% | greater than 50% | did not appreciably inhibit | seven | C=CC(=O)Nc1cccc(N2C(=O)OC(C)c3cnc(Nc4ccc(N5CCN(C)CC5)cc4OC)nc32)c1 (centres unmarked) [Compound 2, N-(3-(7-((2-methoxy-4-(4-methylpiperazin-1-yl)phenyl)amino)-4-methyl-2-oxo-2H-pyrimido[4,5-d][1,3]oxazin-1(4H)-yl)phenyl)acrylamide] | effectively suppressed | 44.46 | 57.95 | 69.46 | reduction | increased in a dose-dependent manner | 47.4 |
| – | – | – | – | – | – | – | – | C=CC(=O)N1CCC[C@@H](n2nc(-c3ccc(Oc4ccccc4)cc3)c3c(N)ncnc32)C1 [ibrutinib] | effectively suppressed | – | – | – | – | – | – |
